Screening data from PubChem.
The list is not random: actives were taken first. Their share in the collection is about 3.1%.
KCNK9 block: blocks the human KCNK9 two-pore domain potassium channel. HEK293 KCNK9, FluxOR thallium flux fluorescence; active compounds read low. B-score at 10 µM. 1.2% of 310,000 active. AID 488922;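 active = ratio B-score over 3 SD below the library mean, with starting fluorescence within 5 SD of its mean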;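 also: negative B-score means less thallium flux so channel inhibition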
Target sequence (Q9NPC2 whole entry, looked up, the tested form may be a part): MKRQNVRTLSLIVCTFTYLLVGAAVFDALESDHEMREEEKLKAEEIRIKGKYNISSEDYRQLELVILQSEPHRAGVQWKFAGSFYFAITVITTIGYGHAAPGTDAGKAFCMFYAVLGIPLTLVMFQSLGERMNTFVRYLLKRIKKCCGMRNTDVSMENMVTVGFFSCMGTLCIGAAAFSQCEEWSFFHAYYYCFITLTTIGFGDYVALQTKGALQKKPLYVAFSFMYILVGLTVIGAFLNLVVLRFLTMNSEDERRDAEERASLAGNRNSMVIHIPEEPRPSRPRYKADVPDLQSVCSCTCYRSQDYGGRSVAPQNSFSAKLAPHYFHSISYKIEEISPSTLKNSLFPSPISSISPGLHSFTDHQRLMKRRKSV
KCNK3 inh: human KCNK3 channel inhibition, primary screen. AID 602410. CHO-KCNK3 thallium flux, FluxOR fluorescence; active compounds read low. 0.84% of 340,000 active. B-score at 10 µM;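 active = B-score under library mean minus 4 SD, starting fluorescence ratio at most library mean plus 5 SD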;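 also: more negative B-score means stronger inhibition of thallium flux through KCNK3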
KCNQ1 inh: inhibitors of human KCNQ1 potassium channel. P51787. CHO-K1 KCNQ1, FluxOR thallium flux fluorescence; active compounds read high. 1.3% of 310,000 active. B-score at 10 µM;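 active = compounds whose thallium flux B-score, printed positive for inhibition, exceeds three library SD while starting fluorescence stays within three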;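 also: channel opened by potassium depolarization with thallium stimulus after 20 min compound exposure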
hERG rescue: hERG (human) protection from proarrhythmic block; Q12809; CHO-hERG, FluxOR thallium flux, dofetilide IC70 present; activation (rescue from dofetilide block), less the hit threshold, % at 10 µM; 0.51% of 310,000 active; AID 1511;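 active = activation above the mean of controls blocked by dofetilide plus 5 SD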;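 also: thallium influx through hERG after potassium depolarization seen as dye fluorescence rise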
KCNQ1 pot: human KCNQ1 channel potentiation or activation; 0.35% of 310,000 active; CHO-K1 KCNQ1, thallium flux FluxOR fluorescence; active compounds read high; P51787; B-score at 10 µM; AID 2648;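 active = fluorescence ratio B-score, a plate-corrected score, at least three library SD, with initial intensity B-score within 5 SD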
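Schedule – 37 °C overnight plating, 90-min dark dye load, 20-min compound pretreatment · System – stable KCNQ1 CHO-K1 line · Probe or stimulus – thallium- and potassium-containing depolarizing buffer · Measured by – kinetic FluxOR fluorescence, 10 s baseline plus 110 s post-stimulus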
KCNK3 confirm: confirmation of human KCNK3 two-pore domain potassium channel inhibitors; ratio percent of control, % at 10 µM; 99% of 2,400 active; CHO-KCNK3 thallium flux, FluxOR fluorescence; 0% buffer, 100% carvedilol maximal block; shares compounds with KCNK3 inh;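 active = ratio percent of control, averaged over triplicates, above buffer control mean plus 5 SD, cut at about 64% in these data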;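 also: ratio is the fluorescence rise from min to max over baseline after thallium stimulus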
KCNK3 uninduced: counter-screen for KCNK3 inhibitors: effect in non-induced cells; non-induced KCNK3 parental cells, FluxOR thallium flux; active compounds read low; thallium flux ratio (lower = more inhibition) at 10 µM; 40% of 2,400 active; shares compounds with KCNK3 inh;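 active = thallium flux ratio, averaged over three wells, more than 5 SD below the buffer control mean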;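 also: host cells are CHO cells without KCNK3 induction; ratio is peak minus trough fluorescence over baseline then normalized to buffer controls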
* = called active by the depositor; i = inactive; / = no result shown.

SMILES	KCNK9 block	KCNK3 inh	KCNQ1 inh	hERG rescue	KCNQ1 pot	KCNK3 confirm	KCNK3 uninduced
Cc1cc2oc(=O)cc(CN(C)Cc3ccccc3F)c2cc1Cl	i	-12*	i	-7	i	118*	0.14*
CCOc1ccccc1NC(=O)c1cc(-c2cc(OC)c(OC)c(OC)c2)nc2ccccc12	i	-9.7*	i	-21	i	132*	0.093*
CCC(=O)N1CCc2cc(Br)cc(S(=O)(=O)N3CCC(C(=O)NC(C)C)CC3)c21	i	i	i	-6	i	/	/
CC(C)c1ccc(NC(=O)C(c2ccc3c(c2)OCO3)N2CCC3(CC2)OCCO3)cc1 (centres undefined)	i	i	i	-10	i	/	/
CCN1C(=O)C(=O)N(CC(=O)Nc2cccc(C(F)(F)F)c2)C1=O	/	i	/	/	/	/	/
COc1ccc(-c2noc(CCCC(=O)NCC3CCCO3)n2)cc1 (centres undefined)	i	i	i	-6	i	/	/
CCN1C(=O)[C@H]2[C@H]3CN=C(SCc4ccc(C)cc4)N3[C@@](C)(C(=O)OC)[C@H]2C1=O	/	i	/	/	/	/	/
CC(=O)Nc1ccc(Oc2cc(C#N)c(C#N)cc2N2CCCCCC2)cc1	/	-13*	/	/	/	120*	i
Cc1c(C(=O)N2CCOCC2)c(S(=O)(=O)Nc2ccc(C(C)C)cc2)c(C)n1C	i	i	i	-3	i	/	/
O=C(NCCc1nccs1)C1CCC(=O)N(Cc2cccc(C(F)(F)F)c2)C1 (centres undefined)	i	i	i	-2	i	/	/
Cc1cccc2c1cnn2C(=O)CCC(=O)N1CCC(C)CC1	i	i	i	-5	i	/	/
COc1ccc(C)cc1N(C(=O)c1cccc(F)c1)c1nc2ccccc2s1	/	i	/	/	/	/	/
CN(C(=O)Cn1cc([N+](=O)[O-])ccc1=O)C1CCCCC1	/	i	/	/	/	/	/
Fc1ccc(Br)cc1/C=N/N1CCN(c2ccccc2)CC1	i	-9.3*	i	-4	i	96*	i
C=CCOc1ccccc1CN(C(=O)CCl)c1ccc2c(c1)OCO2	i	i	i	-6	i	/	/
Cc1cccc(C)c1OCc1cc(C(=O)N2CCCC2c2nonc2C)no1 (centres undefined)	i	-9.4*	i	-8	i	108*	i
COc1ccc(CCNC(=S)Nc2ccc(C(C)C)cc2)cc1	i	i	i	-9	i	/	/
CCOC(=O)c1cc(C#N)c(SCC(=O)c2cc(C#N)c(SC)nc2C)[nH]c1=O	i	-10*	i	-12	i	122*	0.13*
Cc1ccccc1NC(C)C(=O)N/N=C/c1ccccc1OCc1cccc(Br)c1 (centres undefined)	i	-11*	i	-10	i	92*	0.16*
Cc1ccc(CSc2nc3c(c(N(C)C)n2)CCCC3)cc1	i	-8.9*	i	-4	i	139*	0.12*
CCc1ccc2c(CN(C)Cc3ccc(OC(F)F)c(OC)c3)cc(=O)oc2c1	i	-16*	i	-5	i	128*	0.15*
CCOC(=O)c1c2c(c(=S)n(-c3ccccc3)c1N)CCC2	i	-10*	i	-9	i	123*	0.11*
O=C(NC1CCN(Cc2ccccc2)CC1)c1ccccc1OCc1ccccc1	i	-10*	i	-9	i	99*	i
O=C(COC(=O)c1nc(Cl)ccc1Cl)Nc1ccccc1OC(F)F	i	-9.6*	i	-11	i	105*	i
O=C(/C=C\Nc1ccccc1Br)c1ccc2c(c1)OCO2	i	-12*	i	-10	i	118*	i
COc1ccccc1CNS(=O)(=O)c1ccc2c(c1)CC(=O)N2C	i	i	i	-7	i	/	/
Cc1cc(OCC(=O)N(C)Cc2ccccc2)ccc1Cl	i	i	i	-6	i	/	/
